Results on 26 molecules are retold here after ChEMBL document CHEMBL1139610, “Design, synthesis, and biological evaluation of novel 4-hydro-quinoline-3-carboxamide derivatives as an immunomodulator” (2005).

What all share (assay type): functional
Assay [1] in a line: In vitro percent inhibition of ConA induced T-cell proliferation at the dose 1 ug/mL. Put shortly: (§1)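 Spleen cells sieved to single-cell suspension, red cells lysed with 0.16 M NH4Cl-Tris, washed, in RPMI-1640 + 10% FBS; seeded at 2.5×10^6/mL, stimulated with ConA 0.5 µg/mL, drug final 1, 10 or 100 µg/mL, triplicates; 72 h at 37 °C, [3H]thymidine 0.5 µCi for final 16 h; cpm counted; %inhibition = (control − drug)/control.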

Assay [2] in a line: In vitro percent inhibition of ConA induced T-cell proliferation at the dose 10 ug/mL. The method in brief: as §1
The nature of assay [3]: In vitro percent inhibition of ConA induced T-cell proliferation at the dose 100 ug/mL. Put shortly: as §1
Assay [4] concerns the target T1, Tumor necrosis factor (Mus musculus) (UniProt P06804).
T1 sequence (whole entry): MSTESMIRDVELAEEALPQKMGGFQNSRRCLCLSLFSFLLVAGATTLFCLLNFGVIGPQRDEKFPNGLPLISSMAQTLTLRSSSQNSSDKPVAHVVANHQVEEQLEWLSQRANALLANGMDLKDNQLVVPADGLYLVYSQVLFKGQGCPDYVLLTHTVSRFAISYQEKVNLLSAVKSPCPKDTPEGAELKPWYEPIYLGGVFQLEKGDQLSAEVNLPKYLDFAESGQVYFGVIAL
The assay is described as follows: In vitro percent inhibition of tumor necrosis factor, alpha secreted by macrophage at the dose 100 ug/mL. The method in brief:
(§2)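 RAW264.7 macrophages in RPMI 1640 with 10% FCS, 2 mM glutamine, gentamycin; seeded 2×10^5/mL, grown ~3 days to confluence at 37 °C, 5% CO2; LPS 10 µg/mL plus drug at final 1, 10 or 100 µg/mL for 24 h; supernatant TNF-α by ELISA; %inhibition = (control mean − drug mean)/control mean.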

Assay [5] in a line: In vitro percent inhibition of LPS induced B-cell proliferation at the dose 10 ug/mL. The method in brief:
(§3)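 Splenocyte single-cell suspension (red cells lysed, 0.16 M NH4Cl-Tris), RPMI-1640 + 10% FBS, 2.5×10^6/mL; LPS 10 µg/mL stimulation with drug at final 1, 10 or 100 µg/mL, triplicate wells; cultured 72 h, 37 °C, [3H]thymidine pulse 0.5 µCi last 16 h, β-counting; %inhibition = (control mean − drug mean)/control mean.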

A short description of assay [6]: In vitro percent inhibition of LPS induced B-cell proliferation at the dose 1 ug/mL. Put shortly:
as §3

Assay [7] concerns the target T1, Tumor necrosis factor (Mus musculus). The assay is described as follows: In vitro percent inhibition of tumor necrosis factor, alpha secreted by macrophage at the dose 1 ug/mL. The method in brief: as §2
For assay [8] the target is unchanged. Nature of the assay: In vitro percent inhibition of tumor necrosis factor, alpha secreted by macrophage at the dose 10 ug/mL. Put shortly:
as §2

A short description of assay [9]: In vitro percent inhibition of LPS induced B-cell proliferation at the dose 100 ug/mL. Put shortly: as §3

A word on the inhibition: it is the drop in the measured response relative to a control, in per cent. For `CN(C)CC(C)(C)CNC(=O)c1cnc2cc(F)ccc2c1O`, the inhibition at 1 µg/mL in [1] was 20.8%. The inhibition at 10 µg/mL in assay [2] turned out to be 37.2%. For the same molecule, the inhibition at 100 µg/mL in [3] was 96.3%.
On to `CCN(C(=O)c1cnc2c(C)cc(C)cc2c1O)c1ccccc1`, for which the inhibition in assay [4] came to 47.6%; in [7] it was 46.3%; in assay [8], 29.7%. Also, the inhibition at 10 µg/mL was determined as 36% in assay [5] and 35.5% in [2]. Besides, the inhibition at 1 µg/mL came out at 31.9% in [1] and 4.49% in assay [6]. The inhibition at 100 µg/mL stood at 64.2% in [3] and 87.5% in assay [9].
Take `CSc1ccc2c(O)c(C(=O)N(C)c3ccccc3)cnc2c1`: the inhibition in [4] is 52.7%; in [7], 14.6%; in assay [8], 22.2%. Moreover, the inhibition at 10 µg/mL in assay [5] came to 17%; in assay [2], 11.8%. Besides, the inhibition at 1 µg/mL in assay [1] is 26.2%; in assay [6], 31.1%. The figures for the inhibition at 100 µg/mL in assay [3] and in assay [9] were 76% and 83.5%, respectively.
For `CSc1cccc2c(O)c(C(=O)NCCN(C)C)cnc12`, the inhibition at 1 µg/mL in assay [1] amounted to 32%. For the same molecule, the inhibition at 10 µg/mL in assay [2] stood at 69.1%. Further, the inhibition at 100 µg/mL in assay [3] came to 99.9%.
With `COc1ccc2c(O)c(C(=O)NCC(C)(C)CN(C)C)cnc2c1`, the inhibition at 10 µg/mL came to 72.3% in assay [5] and 29.4% in assay [2]. The inhibition at 1 µg/mL was 32.6% in assay [1] and 48.8% in assay [6]. The inhibition at 100 µg/mL in assay [3] came to 98.5%; in [9] it was 91.6%.
For the molecule `CSc1cccc2c(O)c(C(=O)N(C)c3ccccc3)cnc12`, the figures for the inhibition in assay [4] and in assay [7] were -9.52% and 2.08%, respectively. In addition, the values for the inhibition at 10 µg/mL in assay [5] and in [2] were 36.5% and 52.4%, respectively. Also, the inhibition at 1 µg/mL in assay [1] is 11.4%; in assay [6] it was -2.46%. In addition, the inhibition at 100 µg/mL is 81.7% in [3] and 71.7% in assay [9].
`CSc1ccc2ncc(C(=O)N(C)c3ccccc3)c(O)c2c1`: the inhibition at 10 µg/mL was -144% in [5] and -155% in [2]. Moreover, the inhibition at 1 µg/mL in [6] is -47%. Besides, the inhibition at 100 µg/mL in assay [3] was 96.3%; in assay [9] it was 65.6%.
As for `CN(C)CCNC(=O)c1cnc2ccc([N+](=O)[O-])cc2c1O`, the inhibition at 1 µg/mL in assay [1] amounted to 41.5%. In addition, the inhibition at 10 µg/mL in [2] stood at 53.2%. The inhibition at 100 µg/mL in assay [3] amounted to 99.9%.
Consider `CN(C)CCNC(=O)c1cnc2cc(Cl)ccc2c1O`, for which, in [1], the inhibition at 1 µg/mL was 14%. In addition, the inhibition at 10 µg/mL in assay [2] is 33.7%. Moreover, the inhibition at 100 µg/mL in assay [3] was 99.9%.
`O=C(NCCO)c1cnc2cc(Cl)ccc2c1O`: the values for the inhibition in assay [4] and in assay [8] were 77.7% and 6.06%, respectively. Also, the inhibition at 10 µg/mL came to 29.1% in [5] and 49.8% in [2]. The inhibition at 1 µg/mL in [1] came out at 42.5%; in assay [6], 21.3%. The results for the inhibition at 100 µg/mL in assay [3] and in [9] were 93.8% and 53.3%, respectively.
`Cc1cc(C)c2ncc(C(=O)N(C)c3ccccc3)c(O)c2c1`: the inhibition at 1 µg/mL in [1] stood at 1.84%. For the same molecule, in [2], the inhibition at 10 µg/mL was 12.9%. The inhibition at 100 µg/mL in [3] turned out to be 47.1%.
Regarding `CSc1ccc2ncc(C(=O)NCCN(C)C)c(O)c2c1`, the inhibition at 10 µg/mL was -9.69% in [5] and -42.6% in [2]. The figures for the inhibition at 1 µg/mL in assay [1] and in assay [6] were -182% and -4.33%, respectively. In addition, the inhibition at 100 µg/mL in assay [3] came out at 98.2%; in assay [9], 87.7%.
Regarding `COc1ccc2c(O)c(C(=O)NCCN(C)C)cnc2c1`, the inhibition at 1 µg/mL in assay [1] was -40.7%. For the same molecule, the inhibition at 10 µg/mL in assay [2] was -15.3%. Also, in assay [3], the inhibition at 100 µg/mL was 92.8%.
On to `CN(C(=O)c1cnc2cc(C(F)(F)F)ccc2c1O)c1ccccc1`, for which the inhibition in assay [4] was -3.57%; in [8] it was -5.45%. The inhibition at 10 µg/mL came out at 6.41% in assay [5] and 4.11% in assay [2]. In addition, the inhibition at 1 µg/mL in assay [1] amounted to 54.7%; in [6] it was 39.8%. For the same molecule, the inhibition at 100 µg/mL stood at 93.6% in assay [3] and 64.9% in assay [9].
With `O=C(O)c1ccc2ncc(C(=O)Nc3ccccc3)c(O)c2c1`, the inhibition at 10 µg/mL in [5] worked out at 80.6%; in assay [2] it was 57.5%. Besides, the inhibition at 1 µg/mL in assay [1] was found to be 71.3%; in assay [6] it was 82.5%. In addition, the values for the inhibition at 100 µg/mL in assay [3] and in assay [9] were 39.8% and 48.5%, respectively. For the same molecule, the results for the inhibition in assay [7] and in assay [8] were 15.2% and 15.5%, respectively.
For `Cc1ccc2ncc(C(=O)N(C)c3ccccc3)c(O)c2c1`, the inhibition at 1 µg/mL in [1] was -59.3%. Further, the inhibition at 10 µg/mL in [2] is -20%. Further, the inhibition at 100 µg/mL in assay [3] was -1.7%.
Turning to `CN(C(=O)c1cnc2cc(F)ccc2c1O)c1ccccc1`, the results for the inhibition at 10 µg/mL in assay [5] and in assay [2] were 12.5% and -21.5%, respectively. Besides, the inhibition at 1 µg/mL was -46.8% in [1] and 4% in assay [6]. Further, the inhibition at 100 µg/mL in assay [3] is 17.1%; in assay [9], -127%.
With `CN(C(=O)c1cnc2ccccc2c1O)c1ccccc1`, the inhibition in assay [4] was -1.33%; in [7], 7.59%. The results for the inhibition at 10 µg/mL in assay [5] and in assay [2] were 8.46% and 24.9%, respectively. Also, the inhibition at 1 µg/mL in [1] is -7.55%; in assay [6], 17.7%. In addition, the inhibition at 100 µg/mL in assay [3] is -9.33%; in assay [9] it was 32.4%.
As to `CN(C)CCNC(=O)c1cnc2ccc(Br)cc2c1O`, in [1], the inhibition at 1 µg/mL is -19.6%. Moreover, in assay [2], the inhibition at 10 µg/mL was 31.6%. Also, the inhibition at 100 µg/mL in assay [3] is 99.7%.
Turning to `CN(C)CC(C)(C)CNC(=O)c1cnc2ccc(F)cc2c1O`, the inhibition at 10 µg/mL in assay [5] was 17.8%; in assay [2] it was 32.9%. Further, the inhibition at 1 µg/mL in assay [1] was -30.7%; in assay [6], 21.3%. Also, the inhibition at 100 µg/mL in [3] stood at 87.4%; in assay [9], 70.5%.
Take `CN(C)CCNC(=O)c1cnc2ccccc2c1O`: in assay [1], the inhibition at 1 µg/mL is -14.4%. Also, the inhibition at 10 µg/mL in [2] was -6.94%. Further, in assay [3], the inhibition at 100 µg/mL was 73.6%.
With `CN(C)CCNC(=O)c1cnc2cc(F)ccc2c1O`, the inhibition at 1 µg/mL in assay [1] was -24.6%. The inhibition at 10 µg/mL in assay [2] was -9%. For the same molecule, the inhibition at 100 µg/mL in [3] amounted to 87.2%.
Turning to `O=C(O)c1ccc2ncc(C(=O)Nc3cccc(Cl)c3)c(O)c2c1`, the inhibition at 10 µg/mL in assay [5] was 94.3%; in assay [2] it was 84.8%. In addition, the values for the inhibition at 1 µg/mL in assay [1] and in assay [6] were 87.6% and 78.5%, respectively. For the same molecule, the inhibition at 100 µg/mL was 73.4% in assay [3] and 94.7% in assay [9].
On to `CSc1ccc2c(O)c(C(=O)NCCN(C)C)cnc2c1`, for which the inhibition at 1 µg/mL in [1] worked out at 30.3%. Further, the inhibition at 10 µg/mL in [2] amounted to 38.5%. The inhibition at 100 µg/mL in assay [3] is 100%.
Regarding `Cc1cc(C)c2ncc(C(=O)NCCN(C)C)c(O)c2c1`, the inhibition at 1 µg/mL in assay [1] was found to be 0.95%. The inhibition at 10 µg/mL in assay [2] was found to be 38.5%. Further, in assay [3], the inhibition at 100 µg/mL was determined as 99.6%.
For the molecule `Cc1ccc2ncc(C(=O)NCCN(C)C)c(O)c2c1`, in [1], the inhibition at 1 µg/mL was -27.5%. Moreover, the inhibition at 10 µg/mL in assay [2] was -11.2%. The inhibition at 100 µg/mL in [3] came to 94.9%.
